A value given as a limit tells only on which side of the number the result lay.

Results on 17 compounds are retold here after ChEMBL document CHEMBL2062506, “Synthesis, characterization and structure optimization of a series of thiazolidinone derivatives as Entamoeba histolytica inhibitors” (Eur J Med Chem, 2012).

The nature of series [1]: Octanol-water partition coefficient, log P of the compound. It is filed as physicochemical.
The test system of series [2] is Entamoeba histolytica. The series can be described thus: Antiamoebic activity against Entamoeba histolytica HM-1:IMSS after 72 hrs by microdilution method.
For series [3], the system named is HepG2. The series can be described thus: Cytotoxicity against human HepG2 cells after 48 hrs by MTT assay. The class given is cell-based. As to conditions: for IC50: Homo sapiens, HepG2, 48 h; for inhibition (INH): human, hepg2, 48 h. Put shortly: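 HepG2 cells grown in DMEM with 10% heat-inactivated FBS and antibiotics at 37 °C, 5% CO2. Cells seeded at 1.2 × 10^4/well and grown 48 h, then exposed 48 h to 3.13–100 µM compound (DMSO stock diluted in medium). MTT (5 mg/mL) added for 4 h, formazan dissolved in DMSO, A570 read against 655 nm reference. Viability expressed relative to untreated cells; triplicate, repeated thrice.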
(In general: Tetrazolium dyes change colour on reduction, which living cells bring about.)

As usually defined, the logP is the decadic logarithm of the partition coefficient of the neutral form, usually between octanol and water. A high value points to a more lipophilic compound. As usually defined, the IC50 is the point on the concentration scale where inhibition reaches its midpoint. `CC(C)CN1C(=O)/C(=C/c2ccc(O)cc2)S/C1=N\c1ccccc1` registered a logP in series [1] of 5.08. The compound also registered an IC50 in series [2] of 2450 nM.
As for `COc1ccc(/C=C2\S/C(=N\c3ccccc3)N(CC(C)C)C2=O)cc1OC`, in series [1], the logP was determined as 5.06. The same compound gave an IC50 in series [2] of 440 nM. Besides, in series [3], the IC50 was above 100000 nM and the “inhibition (INH)” value is given as “Dose-dependent effect”.
`COc1ccc(/C=C2\S/C(=N\c3ccccc3)N(CC(C)C)C2=O)cc1`: in series [1], the logP was 5.22. In addition, the half-maximal inhibitory concentration (IC50) in series [2] is 2720 nM.
On the same counts, the results for `Cc1ccc(/C=C2\S/C(=N\c3ccccc3)N(CC(C)C)C2=O)cc1` are 5.89 and 3210 nM.
`CC(C)CN1C(=O)/C(=C/c2ccccc2O)S/C1=N\c1ccccc1`: the logP in series [1] came out at 5.08. Further, the IC50 in series [2] is 2040 nM.
On the same counts, the results for `CC(C)CN1C(=O)/C(=C/c2ccc3c(c2)OCO3)S/C1=N\c1ccccc1` are 5 and 16700 nM.
In series [1], `CC(C)CN1C(=O)/C(=C/c2ccccn2)S/C1=N\c1ccccc1` yielded a logP of 4.4. The compound further came in with an IC50 in series [2] of 600 nM. Further, in series [3], the IC50 is above 100000 nM and the “inhibition (INH)” value is on record as “Dose-dependent effect”.
On the same counts, the results for `Cc1ccsc1/C=C1\S/C(=N\c2ccccc2)N(CC(C)C)C1=O` are 5.81, 110 nM, 89200 nM and “Dose-dependent effect”.
On the same counts, the results for `COc1cc(/C=C2\S/C(=N\c3ccccc3)N(CC(C)C)C2=O)ccc1O` are 4.92, 640 nM, 89500 nM and “Dose-dependent effect”.
On the same counts, the results for `CC(C)CN1C(=O)/C(=C/c2cccc(Cl)c2)S/C1=N\c1ccccc1` are 5.98, 660 nM, 88100 nM and “Dose-dependent effect”.
Turning to `COc1ccc(OC)c(/C=C2\S/C(=N\c3ccccc3)N(CC(C)C)C2=O)c1`, the logP in series [1] came out at 5.06. Besides, in series [2], half-maximal inhibition (IC50) was put at 1950 nM.
Consider `CCc1ccc(/C=C2\S/C(=N\c3ccccc3)N(CC(C)C)C2=O)cc1`, for which, in series [1], the logP is 6.34. In series [2], this compound had an IC50 of 960 nM. In series [3], the IC50 amounted to 84700 nM and the “inhibition (INH)” value is listed as “Dose-dependent effect”.
Regarding `CC(C)CN1C(=O)/C(=C/c2ccc(Cl)cc2)S/C1=N\c1ccccc1`, the logP in series [1] worked out at 5.98. In addition, the midpoint of inhibition in series [2], the IC50, lay at 1920 nM.
In series [1], `CC(C)CN1C(=O)/C(=C/c2ccccc2C(F)(F)F)S/C1=N\c1ccccc1` gave a logP of 6.26. The compound further returned an IC50 in series [2] of 3710 nM.
In turn, `CC(C)CN1C(=O)/C(=C/c2ccc(N(C)C)cc2)S/C1=N\c1ccccc1` showed a logP in series [1] of 5.49. Moreover, the results for the half-inhibitory concentration (IC50) in series [2] and in series [3] were 172 nM and above 100000 nM, respectively. In series [3], the “inhibition (INH)” value is “Dose-dependent effect”.
On the same counts, the results for `CC(C)CN1C(=O)/C(=C/c2ccc([N+](=O)[O-])cc2)S/C1=N\c1ccccc1` are 5.32, 138 nM, above 100000 nM and “Dose-dependent effect”.
For `Cc1ncc([N+](=O)[O-])n1CCO` [METRONIDAZOLE], half-maximal inhibition in series [2] (IC50) was put at 1640 nM. In addition, in series [3], the IC50 was above 100000 nM and the “inhibition (INH)” value is “Dose-dependent effect”.
